Assay results reported in ChEMBL document CHEMBL1151428, “Capability of 11 antipneumococcal antibiotics to select for resistance by multistep and single-step methodologies” (2007).
Values after ≈ are worked out from the molar mass of the structure shown.

How the values were obtained:
Format in all cases: functional
Streptococcus pneumoniae [1] = assay: Antimicrobial activity against drug-resistant Streptococcus pneumoniae isolate 24 after 50 passages with moxifloxacin measured after 10 antibiotic-free subculture by multi-step resistance selection technique
Outline: (§1)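 Mutants selected by daily broth passage in subinhibitory drug in cation-adjusted Mueller-Hinton broth with 5% lysed horse blood. Stability was tested by 10 daily passages on blood agar without antibiotic, then macrodilution MIC.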

Streptococcus pneumoniae [2] = assay: Antimicrobial activity against drug-resistant Streptococcus pneumoniae isolate 3676 after 50 passages by multi-step resistance selection technique
Outline: (§2)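 Daily serial passage in broth at subinhibitory drug levels: 1 ml cation-adjusted Mueller-Hinton broth with 5% lysed horse blood; fresh broth for tigecycline. Each day 10 μl inoculum taken from the tube one to two dilutions below MIC matching growth-control turbidity, used to set next MIC. Continued until ≥8-fold MIC rise, minimum 14, maximum 50 passages; MIC read by macrodilution.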

Streptococcus pneumoniae [3] = assay: Antimicrobial activity against drug-resistant Streptococcus pneumoniae isolate 24 by NCCLS M7-A7 method
Streptococcus pneumoniae [4] = assay: Antimicrobial activity against drug-resistant Streptococcus pneumoniae isolate 3009 by NCCLS M7-A7 method
Streptococcus pneumoniae [5] = assay: Antimicrobial activity against drug-resistant Streptococcus pneumoniae isolate 2527 by NCCLS M7-A7 method
Streptococcus pneumoniae [6] = assay: Antimicrobial activity against drug-resistant Streptococcus pneumoniae isolate 1635 by NCCLS M7-A7 method
Streptococcus pneumoniae [7] = assay: Antimicrobial activity against drug-resistant Streptococcus pneumoniae isolate 3274 by NCCLS M7-A7 method
Streptococcus pneumoniae [8] = assay: Antimicrobial activity against drug-resistant Streptococcus pneumoniae isolate 3665 after 50 passages by multi-step resistance selection technique; outline: as §2
Streptococcus pneumoniae [9] = assay: Antimicrobial activity against drug-resistant Streptococcus pneumoniae isolate 1635 after 49 passages with clarithromycin measured after 10 antibiotic-free subculture by multi-step resistance selection technique
Streptococcus pneumoniae [10] = assay: Antimicrobial activity against drug-resistant Streptococcus pneumoniae isolate 3009 after 21 passages with gemifloxacin measured after 10 antibiotic-free subculture by multi-step resistance selection technique; outline: as §1
Streptococcus pneumoniae [11] = assay: Antimicrobial activity against drug-resistant Streptococcus pneumoniae isolate 3274 after 50 passages by multi-step resistance selection technique
Outline: (§3)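 Daily serial passage in subinhibitory drug levels in 1 ml cation-adjusted Mueller-Hinton broth with 5% lysed horse blood; fresh broth for tigecycline. Each day, 10 μl were taken from the tube one to two dilutions below the MIC whose turbidity matched the growth control, and used to set the next MIC. MIC by macrodilution.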

Streptococcus pneumoniae [12] = assay: Antimicrobial activity against drug-resistant Streptococcus pneumoniae isolate 3665 after 38 passages with moxifloxacin measured after 10 antibiotic-free subculture by multi-step resistance selection technique
Streptococcus pneumoniae [13] = assay: Antimicrobial activity against drug-resistant Streptococcus pneumoniae isolate 24 after 50 passages by multi-step resistance selection technique; outline: as §3
Streptococcus pneumoniae [14] = assay: Antimicrobial activity against drug-resistant Streptococcus pneumoniae isolate 3009 after 25 passages with clarithromycin measured after 10 antibiotic-free subculture by multi-step resistance selection technique
Streptococcus pneumoniae [15] = assay: Antimicrobial activity against drug-resistant Streptococcus pneumoniae isolate 1076 after 14 passages with Telithromycin measured after 10 antibiotic-free subculture by multi-step resistance selection technique; outline: as §1
Streptococcus pneumoniae [16] = assay: Antimicrobial activity against drug-resistant Streptococcus pneumoniae isolate 1635 after 14 passages with azithromycin measured after 10 antibiotic-free subculture by multi-step resistance selection technique; outline: as §1
Streptococcus pneumoniae [17] = assay: Antimicrobial activity against drug-resistant Streptococcus pneumoniae isolate 3676 after 44 passages with clarithromycin measured after 10 antibiotic-free subculture by multi-step resistance selection technique
Streptococcus pneumoniae [18] = assay: Antimicrobial activity against drug-resistant Streptococcus pneumoniae isolate 1076 after 35 passages with moxifloxacin measured after 10 antibiotic-free subculture by multi-step resistance selection technique; outline: as §1
Streptococcus pneumoniae [19] = assay: Antimicrobial activity against drug-resistant Streptococcus pneumoniae isolate 3665 by NCCLS M7-A7 method
Streptococcus pneumoniae [20] = assay: Antimicrobial activity against drug-resistant Streptococcus pneumoniae isolate 37 by NCCLS M7-A7 method
Streptococcus pneumoniae [21] = assay: Antimicrobial activity against drug-resistant Streptococcus pneumoniae isolate 3676 after 50 passages with moxifloxacin measured after 10 antibiotic-free subculture by multi-step resistance selection technique
Streptococcus pneumoniae [22] = assay: Antimicrobial activity against drug-resistant Streptococcus pneumoniae isolate 2527 after 14 passages with gemifloxacin measured after 10 antibiotic-free subculture by multi-step resistance selection technique; outline: as §1
Streptococcus pneumoniae [23] = assay: Antimicrobial activity against drug-resistant Streptococcus pneumoniae isolate 3274 after 48 passages with Telithromycin measured after 10 antibiotic-free subculture by multi-step resistance selection technique; outline: as §1
Streptococcus pneumoniae [24] = assay: Antimicrobial activity against drug-resistant Streptococcus pneumoniae isolate 1635 after 14 passages with clindamycin measured after 10 antibiotic-free subculture by multi-step resistance selection technique
Streptococcus pneumoniae [25] = assay: Antimicrobial activity against drug-resistant Streptococcus pneumoniae isolate 3243 after 29 passages with Telithromycin measured after 10 antibiotic-free subculture by multi-step resistance selection technique; outline: as §1
Streptococcus pneumoniae [26] = assay: Antimicrobial activity against drug-resistant Streptococcus pneumoniae isolate 1076 by NCCLS M7-A7 method
Streptococcus pneumoniae [27] = assay: Antimicrobial activity against drug-resistant Streptococcus pneumoniae isolate 3243 after 33 passages with azithromycin measured after 10 antibiotic-free subculture by multi-step resistance selection technique; outline: as §1
Streptococcus pneumoniae [28] = assay: Antimicrobial activity against drug-resistant Streptococcus pneumoniae isolate 3009 after 50 passages by multi-step resistance selection technique
Outline: as §3, with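 “MIC. […]” for “MIC.”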

Streptococcus pneumoniae [29] = assay: Antimicrobial activity against drug-resistant Streptococcus pneumoniae isolate 3243 by NCCLS M7-A7 method
Streptococcus pneumoniae [30] = assay: Antimicrobial activity against drug-resistant Streptococcus pneumoniae isolate 3665 after 26 passages with clarithromycin measured after 10 antibiotic-free subculture by multi-step resistance selection technique
Streptococcus pneumoniae [31] = assay: Antimicrobial activity against drug-resistant Streptococcus pneumoniae isolate 2527 after 20 passages with azithromycin measured after 10 antibiotic-free subculture by multi-step resistance selection technique; outline: as §1
Streptococcus pneumoniae [32] = assay: Antimicrobial activity against drug-resistant Streptococcus pneumoniae isolate 2527 after 50 passages by multi-step resistance selection technique
Outline: as §3, with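 “MIC. […]” for “MIC.”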

Streptococcus pneumoniae [33] = assay: Antimicrobial activity against drug-resistant Streptococcus pneumoniae isolate 3243 after 50 passages by multi-step resistance selection technique
Outline: as §3, with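 “MIC. […]” for “MIC.”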

Streptococcus pneumoniae [34] = assay: Antimicrobial activity against drug-resistant Streptococcus pneumoniae isolate 1635 after 50 passages by multi-step resistance selection technique; outline: as §3
Streptococcus pneumoniae [35] = assay: Antimicrobial activity against drug-resistant Streptococcus pneumoniae isolate 1077 after 15 passages with Telithromycin measured after 10 antibiotic-free subculture by multi-step resistance selection technique; outline: as §1
Streptococcus pneumoniae [36] = assay: Antimicrobial activity against drug-resistant Streptococcus pneumoniae isolate 3243 after 41 passages with clarithromycin measured after 10 antibiotic-free subculture by multi-step resistance selection technique
Streptococcus pneumoniae [37] = assay: Antimicrobial activity against drug-resistant Streptococcus pneumoniae isolate 3009 after 18 passages with levofloxacin measured after 10 antibiotic-free subculture by multi-step resistance selection technique; outline: as §1
Streptococcus pneumoniae [38] = assay: Antimicrobial activity against drug-resistant Streptococcus pneumoniae isolate 3009 after 19 passages with moxifloxacin measured after 10 antibiotic-free subculture by multi-step resistance selection technique; outline: as §1
Streptococcus pneumoniae [39] = assay: Antimicrobial activity against drug-resistant Streptococcus pneumoniae isolate 3676 after 14 passages with Telithromycin measured after 10 antibiotic-free subculture by multi-step resistance selection technique

| Compound | MIC (Streptococcus pneumoniae [1]) | MIC (Streptococcus pneumoniae [2]) | MIC (Streptococcus pneumoniae [3]) | MIC (Streptococcus pneumoniae [5]) | MIC (Streptococcus pneumoniae [6]) | MIC (Streptococcus pneumoniae [7]) | MIC (Streptococcus pneumoniae [8]) | MIC (Streptococcus pneumoniae [9]) | MIC (Streptococcus pneumoniae [10]) | MIC (Streptococcus pneumoniae [11]) | MIC (Streptococcus pneumoniae [12]) | MIC (Streptococcus pneumoniae [13]) | MIC (Streptococcus pneumoniae [14]) | MIC (Streptococcus pneumoniae [15]) | MIC (Streptococcus pneumoniae [16]) | MIC (Streptococcus pneumoniae [17]) | MIC (Streptococcus pneumoniae [18]) | MIC (Streptococcus pneumoniae [19]) | MIC (Streptococcus pneumoniae [20]) | MIC (Streptococcus pneumoniae [21]) | also measured |
| --- | --- | --- | --- | --- | --- | --- | --- | --- | --- | --- | --- | --- | --- | --- | --- | --- | --- | --- | --- | --- | --- |
| CO/N=C(\C(=O)N[C@@H]1C(=O)N2C(C(=O)O)=C(CSc3nc(=O)c(O)nn3C)CS[C@H]12)c1csc(N)n1 [CEFTRIAXONE] | 1 µg/mL (≈ 1.8 µM) | 0.06 µg/mL (≈ 0.108 µM) | 1 µg/mL (≈ 1.8 µM) | 2 µg/mL (≈ 3.61 µM) | 0.016 µg/mL (≈ 0.0289 µM) | 0.125 µg/mL (≈ 0.225 µM) | 0.06 µg/mL (≈ 0.108 µM) | 0.016 µg/mL (≈ 0.0289 µM) | 0.03 µg/mL (≈ 0.0541 µM) | 0.25 µg/mL (≈ 0.451 µM) | 0.06 µg/mL (≈ 0.108 µM) | 2 µg/mL (≈ 3.61 µM) | 0.016 µg/mL (≈ 0.0289 µM) | 0.03 µg/mL (≈ 0.0541 µM) | 0.016 µg/mL (≈ 0.0289 µM) | 0.03 µg/mL (≈ 0.0541 µM) | 0.016 µg/mL (≈ 0.0289 µM) | 0.06 µg/mL (≈ 0.108 µM) | 2 µg/mL (≈ 3.61 µM) | 0.03 µg/mL (≈ 0.0541 µM) | MIC (Streptococcus pneumoniae [4]): 0.03 µg/mL (≈ 0.0541 µM); MIC (Streptococcus pneumoniae [22]): 1 µg/mL (≈ 1.8 µM); MIC (Streptococcus pneumoniae [23]): 0.125 µg/mL (≈ 0.225 µM); MIC (Streptococcus pneumoniae [24]): 0.016 µg/mL (≈ 0.0289 µM); MIC (Streptococcus pneumoniae [25]): 0.125 µg/mL (≈ 0.225 µM); MIC (Streptococcus pneumoniae [26]): 0.016 µg/mL (≈ 0.0289 µM); MIC (Streptococcus pneumoniae [27]): 0.125 µg/mL (≈ 0.225 µM); MIC (Streptococcus pneumoniae [28]): 0.03 µg/mL (≈ 0.0541 µM); MIC (Streptococcus pneumoniae [29]): 0.125 µg/mL (≈ 0.225 µM); MIC (Streptococcus pneumoniae [30]): 0.03 µg/mL (≈ 0.0541 µM); MIC (Streptococcus pneumoniae [31]): 2 µg/mL (≈ 3.61 µM); MIC (Streptococcus pneumoniae [32]): 8 µg/mL (≈ 14.4 µM); MIC (Streptococcus pneumoniae [33]): 0.25 µg/mL (≈ 0.451 µM); MIC (Streptococcus pneumoniae [34]): 0.03 µg/mL (≈ 0.0541 µM); MIC (Streptococcus pneumoniae [35]): 0.016 µg/mL (≈ 0.0289 µM); MIC (Streptococcus pneumoniae [36]): 0.125 µg/mL (≈ 0.225 µM); MIC (Streptococcus pneumoniae [37]): 0.016 µg/mL (≈ 0.0289 µM); MIC (Streptococcus pneumoniae [38]): 0.03 µg/mL (≈ 0.0541 µM); MIC (Streptococcus pneumoniae [39]): 0.06 µg/mL (≈ 0.108 µM) |
| CN(C)c1cc(NC(=O)CNC(C)(C)C)c(O)c2c1C[C@H]1C[C@H]3[C@H](N(C)C)C(O)=C(C(N)=O)C(=O)[C@@]3(O)C(O)=C1C2=O [TIGECYCLINE] | 0.03 µg/mL (≈ 0.0512 µM) | 0.016 µg/mL (≈ 0.0273 µM) | 0.03 µg/mL (≈ 0.0512 µM) | 0.016 µg/mL (≈ 0.0273 µM) | 0.016 µg/mL (≈ 0.0273 µM) | 0.03 µg/mL (≈ 0.0512 µM) | 0.016 µg/mL (≈ 0.0273 µM) | 0.016 µg/mL (≈ 0.0273 µM) | 0.016 µg/mL (≈ 0.0273 µM) | 0.03 µg/mL (≈ 0.0512 µM) | 0.03 µg/mL (≈ 0.0512 µM) | 0.03 µg/mL (≈ 0.0512 µM) | 0.03 µg/mL (≈ 0.0512 µM) | 0.03 µg/mL (≈ 0.0512 µM) | 0.03 µg/mL (≈ 0.0512 µM) | 0.03 µg/mL (≈ 0.0512 µM) | 0.06 µg/mL (≈ 0.102 µM) | 0.016 µg/mL (≈ 0.0273 µM) | 0.016 µg/mL (≈ 0.0273 µM) | 0.03 µg/mL (≈ 0.0512 µM) | MIC (Streptococcus pneumoniae [22]): 0.03 µg/mL (≈ 0.0512 µM); MIC (Streptococcus pneumoniae [23]): 0.03 µg/mL (≈ 0.0512 µM); MIC (Streptococcus pneumoniae [24]): 0.03 µg/mL (≈ 0.0512 µM); MIC (Streptococcus pneumoniae [25]): 0.03 µg/mL (≈ 0.0512 µM); MIC (Streptococcus pneumoniae [26]): 0.03 µg/mL (≈ 0.0512 µM); MIC (Streptococcus pneumoniae [27]): 0.06 µg/mL (≈ 0.102 µM); MIC (Streptococcus pneumoniae [28]): 0.016 µg/mL (≈ 0.0273 µM); MIC (Streptococcus pneumoniae [29]): 0.03 µg/mL (≈ 0.0512 µM); MIC (Streptococcus pneumoniae [30]): 0.03 µg/mL (≈ 0.0512 µM); MIC (Streptococcus pneumoniae [31]): 0.03 µg/mL (≈ 0.0512 µM); MIC (Streptococcus pneumoniae [32]): 0.016 µg/mL (≈ 0.0273 µM); MIC (Streptococcus pneumoniae [33]): 0.03 µg/mL (≈ 0.0512 µM); MIC (Streptococcus pneumoniae [34]): 0.03 µg/mL (≈ 0.0512 µM); MIC (Streptococcus pneumoniae [35]): 0.03 µg/mL (≈ 0.0512 µM); MIC (Streptococcus pneumoniae [36]): 0.03 µg/mL (≈ 0.0512 µM); MIC (Streptococcus pneumoniae [37]): 0.06 µg/mL (≈ 0.102 µM); MIC (Streptococcus pneumoniae [38]): 0.06 µg/mL (≈ 0.102 µM); MIC (Streptococcus pneumoniae [39]): 0.03 µg/mL (≈ 0.0512 µM) |
